Source: paper PMC2886165 (Biochimica et biophysica acta, 2010)
Values joined by “and” are separate entries in the source; they are usually repeats but may differ in a detail not shown here. Equal entries are not always repeated. Where two headings read alike, the source gives them in different places.

What was measured:
LXRs = conditions: cited from earlier work
Gal4-RORγ LBD [1] = target: T1, Gal4-RORγ LBD (Homo sapiens, UniProt P51449); conditions: previous study; cited from earlier work
T1 sequence (P51449 269-508 limits assumed): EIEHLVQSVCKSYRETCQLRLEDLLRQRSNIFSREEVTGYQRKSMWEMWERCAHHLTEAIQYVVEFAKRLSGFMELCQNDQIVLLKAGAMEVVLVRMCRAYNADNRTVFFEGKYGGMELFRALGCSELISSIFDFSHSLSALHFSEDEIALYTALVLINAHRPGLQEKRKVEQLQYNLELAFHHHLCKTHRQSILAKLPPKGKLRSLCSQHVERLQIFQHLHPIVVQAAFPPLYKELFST

Gal4-RORα LBD [2] = target: T2, Gal4-RORα LBD (Homo sapiens, UniProt P35398); conditions: previous study; cited from earlier work
T2 sequence (P35398 272-510 limits assumed): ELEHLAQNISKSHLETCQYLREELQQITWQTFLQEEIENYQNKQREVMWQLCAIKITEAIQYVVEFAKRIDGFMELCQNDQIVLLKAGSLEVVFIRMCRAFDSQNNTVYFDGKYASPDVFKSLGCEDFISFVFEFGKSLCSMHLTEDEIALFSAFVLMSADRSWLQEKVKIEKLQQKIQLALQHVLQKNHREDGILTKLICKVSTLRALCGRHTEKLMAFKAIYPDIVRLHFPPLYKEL

[3] = test system: RORα target genes (BMAL1, REV-ERBα); test: Quantitative PCR of RORα target genes in HepG2 cells; type: cell-based, human; conditions: 10 μM
Procedure, shortened: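 HepG2 cells treated with 10 μM test compound, with RORα-targeting siRNA or scrambled control siRNA. Total RNA extracted, reverse-transcribed and quantified by real-time PCR using human BMAL1 and REV-ERBα primers.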

Gal4-RORα LBD [4] = target: T2, Gal4-RORα LBD; test: Gal4-RORα LBD cotransfection luciferase assay in HEK293 cells; type: cell-based; conditions: for effect on constitutive activity: single dose of 10 μM
Procedure, shortened: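 Gal4-RORα LBD plasmid transfected into HEK293 cells with Lipofectamine 2000; cells plated 15 × 10^3/well 24 h earlier. […] Dual luciferase read after 24 h; four wells per point, ≥3 repeats. IC50 derived by non-linear regression; dose responses analysed by one-way ANOVA.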

[5] = target: T3, RORα / SRC-2 on BMAL1 promoter (Homo sapiens, UniProt P35398); type: cell-based; conditions: 10 μM, 24 hours, HepG2
T3 sequence (P35398 1-523): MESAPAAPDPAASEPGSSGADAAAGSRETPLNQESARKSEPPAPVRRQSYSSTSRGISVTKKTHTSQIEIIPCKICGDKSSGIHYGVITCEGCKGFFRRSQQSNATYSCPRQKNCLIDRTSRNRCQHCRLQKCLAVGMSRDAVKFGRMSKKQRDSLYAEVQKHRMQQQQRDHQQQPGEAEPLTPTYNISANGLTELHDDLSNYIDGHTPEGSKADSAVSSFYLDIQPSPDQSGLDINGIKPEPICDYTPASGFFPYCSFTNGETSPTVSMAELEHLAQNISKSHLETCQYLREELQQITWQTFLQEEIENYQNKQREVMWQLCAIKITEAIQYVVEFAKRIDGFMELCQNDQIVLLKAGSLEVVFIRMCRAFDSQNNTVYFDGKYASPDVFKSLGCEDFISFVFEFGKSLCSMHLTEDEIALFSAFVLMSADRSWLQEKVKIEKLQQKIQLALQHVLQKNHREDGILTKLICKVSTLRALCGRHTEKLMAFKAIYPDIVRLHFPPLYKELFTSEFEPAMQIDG
Procedure, shortened: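 HepG2 cells (MEM, 10% FBS, 37 °C, 5% CO2) infected with RORα adenovirus for 24 h, then given vehicle or 10 μM test compound for a further 24 h. First IP with anti-FLAG; re-IP with anti-SRC2, anti-RNA Pol II (positive control) or IgG (negative control). Bmal1 promoter amplified by PCR; band intensity averaged over three experiments.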

Gal4-RORγ LBD [6] = target: T1, Gal4-RORγ LBD; test: Gal4-RORγ LBD cotransfection luciferase assay in HEK293 cells; type: cell-based; conditions: for effect on constitutive activity: single dose of 10 μM
RORα LBD = target: T4, RORα LBD (Homo sapiens, UniProt P35398); type: binding; conditions: competition with 3 nM [3H]-25-hydroxycholesterol, Cheng-Prusoff
T4 sequence (P35398 272-510 limits assumed): T2 sequence (P35398 272-510 limits assumed)

RORγ LBD = target: T5, RORγ LBD (Homo sapiens, UniProt P51449); type: binding
T5 sequence (P51449 269-508 limits assumed): T1 sequence (P51449 269-508 limits assumed)

RORα = target: T6, RORα (Homo sapiens, UniProt P35398); test: RORα cotransfection assay, G6Pase promoter luciferase reporter; type: cell-based; conditions: 10 μM, HepG2 (Figure 3C legend)
T6 sequence (P35398 1-523): T3 sequence (P35398 1-523)

full-length RORα = target: T7, full-length RORα (Homo sapiens, UniProt P35398); type: cell-based; conditions: 10 μM, HEK293
T7 sequence (P35398 1-523): T3 sequence (P35398 1-523)
Procedure, shortened: (§1)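 HEK293 cells (DMEM, 10% FBS, 37 °C, 5% CO2) plated at 15 × 10^3 cells/well 24 h before transfection. Lipofectamine 2000 cotransfection of full-length receptor expression vector plus Bmal1 promoter-luciferase reporter. Vehicle or 10 μM test compound added 16 h post-transfection; dual luciferase read 24 h later. Mean ± S.E. of four wells, repeated at least three times; paired t test.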

full-length RORγ = target: T8, full-length RORγ (Homo sapiens, UniProt P51449); type: cell-based; conditions: 10 μM, HEK293
T8 sequence (P51449 1-518): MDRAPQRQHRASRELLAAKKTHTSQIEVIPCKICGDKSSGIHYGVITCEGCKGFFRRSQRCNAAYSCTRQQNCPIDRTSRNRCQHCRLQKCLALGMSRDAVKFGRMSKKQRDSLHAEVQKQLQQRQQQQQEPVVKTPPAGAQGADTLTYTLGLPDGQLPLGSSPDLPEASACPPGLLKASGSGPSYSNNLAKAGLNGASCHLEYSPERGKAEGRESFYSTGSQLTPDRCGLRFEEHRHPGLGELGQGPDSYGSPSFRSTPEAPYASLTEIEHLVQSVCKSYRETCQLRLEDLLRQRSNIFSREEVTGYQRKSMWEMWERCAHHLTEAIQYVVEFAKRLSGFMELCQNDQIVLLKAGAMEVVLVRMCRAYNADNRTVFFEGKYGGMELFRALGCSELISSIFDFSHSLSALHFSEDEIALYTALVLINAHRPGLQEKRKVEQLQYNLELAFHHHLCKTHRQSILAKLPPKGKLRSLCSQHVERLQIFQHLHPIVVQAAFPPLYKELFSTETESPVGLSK
Procedure, shortened: as §1

In the case of `CC(C)CCC[C@@H](C)[C@H]1CC[C@H]2[C@@H]3[C@H](O)C=C4C[C@@H](O)CC[C@]4(C)[C@H]3CC[C@]12C` [7α-OHC], the “affinity for the LXRs” value (LXRs) is given as “no affinity”.
In the case of `C[C@@H](CO)CCC[C@@H](C)[C@H]1CC[C@H]2[C@@H]3CC=C4C[C@@H](O)CC[C@]4(C)[C@H]3CC[C@]12C` [27-OHC], the “effect on activity of RORγ” value (Gal4-RORγ LBD [1]) is listed as “unable to affect the activity” and the “effect on activity of RORα” value (Gal4-RORα LBD [2]) is listed as “unable to affect the activity”.
In the case of `CC(C)[C@@H](O)CC[C@@H](C)[C@H]1CC[C@H]2[C@@H]3CC=C4C[C@@H](O)CC[C@]4(C)[C@H]3CC[C@]12C` [24S-OHC, 24S-hydroxycholesterol], the “decrease of BMAL1 mRNA expression” value [3] is reported as 38%, the “decrease of REV-ERBα mRNA expression” value [3] is reported as 33% and the “reduction of transcriptional activity” value (Gal4-RORα LBD [4]; 10 μM) is reported as 30 to 40%. The Maximal suppression (Gal4-RORα LBD [4]; dose-response) was about 30%, the IC50 (Gal4-RORα LBD [4]; read-out: IC50 (suppression of transcriptional activity), dose-response) was 0.62 µM and the “reduction of SRC-2 recruited versus DMSO control” value [5] was about 50%. For the same molecule, the “reduction of transcriptional activity” value (Gal4-RORγ LBD [6]; 10 μM, HEK293) was 30 to 40%, the Maximal suppression (Gal4-RORγ LBD [6]; dose-response, HEK293) was about 30% and the IC50 (Gal4-RORγ LBD [6]; read-out: IC50 (suppression of transcriptional activity), dose-response, HEK293) was 1.3 µM. The Ki (RORα LBD) was 0.027 µM, the Ki (RORγ LBD; competition with 3 nM [3H]-25-hydroxycholesterol, Cheng-Prusoff) was ~0.025 µM and 0.025 µM and the “suppression of G6Pase promoter reporter expression” value (RORα) was “approximately 30%”. For the same molecule, the “suppression of Bmal1 driven reporter gene expression” value (full-length RORα) was 20-40% and the “suppression of Bmal1 driven reporter gene expression” value (full-length RORγ) was 20-40%.
In the case of `CC(C)CCC[C@@H](C)[C@H]1CC[C@H]2[C@@H]3C(=O)C=C4C[C@@H](O)CC[C@]4(C)[C@H]3CC[C@]12C` [7-ketocholesterol], the “affinity for the LXRs” value (LXRs) is listed as “no affinity”.
For `CC(C)[C@H](O)CC[C@@H](C)[C@H]1CC[C@H]2[C@@H]3CC=C4C[C@@H](O)CC[C@]4(C)[C@H]3CC[C@]12C` [24R-OHC, 24R-hydroxycholesterol], the “effect on constitutive activity” value (Gal4-RORα LBD [4]) was “no effect”, the IC50 (Gal4-RORγ LBD [6]) was 0.09 µM and the “effect on constitutive activity” value (Gal4-RORγ LBD [6]; HEK293) was “significant decrease in the constitutive activity”. The Ki (RORγ LBD) was 0.102 µM.
With `C[C@H](CC[C@@H]1OC1(C)C)[C@H]1CC[C@H]2[C@@H]3CC=C4C[C@@H](O)CC[C@]4(C)[C@H]3CC[C@]12C` [24,25-epoC, 24(S),25 epoxycholesterol] the “effect on constitutive activity” value (Gal4-RORα LBD [4]) was “without having any significant effect”, the IC50 (Gal4-RORγ LBD [6]) was 0.28 µM and the “effect on constitutive activity” value (Gal4-RORγ LBD [6]; HEK293) was “suppresses the activity”. For the same molecule, the Ki (RORγ LBD) was 0.02 µM.
In the case of `CC(C)CC[C@@H](O)[C@@H](C)[C@H]1CC[C@H]2[C@@H]3CC=C4C[C@@H](O)CC[C@]4(C)[C@H]3CC[C@]12C` [22-OHC], the “effect on activity of RORγ” value (Gal4-RORγ LBD [1]) is listed as “unable to affect the activity” and the “effect on activity of RORα” value (Gal4-RORα LBD [2]) is listed as “unable to affect the activity”.
In the case of `C[C@H](CCCC(C)(C)O)[C@H]1CC[C@H]2[C@@H]3CC=C4C[C@@H](O)CC[C@]4(C)[C@H]3CC[C@]12C` [25-OHC, 25-hydroxycholesterol], the “effect on activity of RORα” value (Gal4-RORα LBD [2]) is listed as “unable to affect the activity”.
